Source: article PMC2213384 (The Journal of Experimental Medicine, 1998)
Where two headings read alike, the source gives them in different places. Marks after values point to notes of the source that are not given here.

Assays:
Qa-1^b [1] = format: binding, mouse; conditions: for Binding of poly-Gly peptides to Qa-1^b (in words): Table 2 in words, 20 μM; for Blocking of / binding to Qa-1^b at 20 μM (in words): 20 μM competitor
sCD1 = experiment: SPR direct binding of sCD1 to immobilized QdmC5; conditions: data not shown
sM3 = experiment: SPR direct binding of sM3 to immobilized QdmC5; conditions: Fig. 1 B; 0.5 μM sM3, 20 μl at 1 μl/min
Qa-1^b [2] = conditions: previous finding; ref [6]; cited from earlier work
[3] = Solubility of peptides in running buffer / aqueous solvents; format: physicochemical
Outline: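 Solubility was judged for peptides used as competitors in SPR on a Biacore 2000 at 25°C. The running buffer was Hepes-buffered saline, or 2% DMSO in HBS for the hydrophobic leader peptides. Competitors were at 20 μM (poly-Gly series titrated up to 20 μM), co-injected with 0.5 μM soluble Qa-1b at 1 μl/min for 20 min over immobilized QdmC5.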

[4] = molecular target: QdmC5 peptide (…) (mouse); experiment: SPR
[5] = molecular target: QdmC5 peptide (…) (mouse); experiment: SPR; remark: listed apart in the source
[6] = molecular target: QdmC5 peptide (…) (mouse); experiment: SPR; remark: listed apart in the source
[7] = molecular target: QdmC5 peptide (…) (mouse); experiment: SPR; remark: listed apart in the source
[8] = molecular target: soluble Qa-1^b/β2-microglobulin dimer (mouse (C57BL/6) | murine) (UniProt P06339); experiment: SPR
Sequence of UniProt P06339 (P06339 21-357, chain 1 of 2): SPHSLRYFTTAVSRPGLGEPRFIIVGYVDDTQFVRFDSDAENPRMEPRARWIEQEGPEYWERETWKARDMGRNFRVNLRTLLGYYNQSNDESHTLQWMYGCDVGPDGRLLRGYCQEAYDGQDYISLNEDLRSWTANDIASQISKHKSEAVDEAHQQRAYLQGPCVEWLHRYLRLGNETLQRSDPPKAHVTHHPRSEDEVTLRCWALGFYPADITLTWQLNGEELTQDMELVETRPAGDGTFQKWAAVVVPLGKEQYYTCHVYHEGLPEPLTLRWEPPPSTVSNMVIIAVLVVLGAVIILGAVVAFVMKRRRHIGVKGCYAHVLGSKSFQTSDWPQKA
Sequence of UniProt P06339 (P01887 21-119, chain 2 of 2, further chain): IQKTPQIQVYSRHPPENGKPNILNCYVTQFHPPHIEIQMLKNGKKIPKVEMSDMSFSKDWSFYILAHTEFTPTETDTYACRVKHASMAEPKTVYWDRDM

10-mer: Qdm extended by adding a leucine at position 10 (AMAPRTLLLL)
Binding at 200 nM (in words) (Qa-1^b [1]; Fig. 1 D, 0.5 μM sQa-1^b, competitor 200 nM): almost no binding
Binding relative to the Qdm nonamer at 20 and 2 μM (in words) (Qa-1^b [1]; Fig. 1 D, 0.5 μM sQa-1^b, competitor 20 and 2 μM): decreased binding relative to the nonamer

AMAPCTLLL [QdmC5]
Binding of soluble protein to immobilized peptide (in words) (sCD1): failed to bind
Binding of soluble protein to immobilized peptide (in words) (sM3): failed to bind

AMAPRTLLL [Qdm, reference compound]
Blocking of Qa-1^b binding / binding ability over the titration (in words) (Qa-1^b [1]; Fig. 1 D, 0.5 μM sQa-1^b, competitor 200 nM to 20 μM, 1 μl/min for 20 min): completely blocked binding
Binding to Qa-1^b in 2% DMSO (in words) (Qa-1^b [1]; Fig. 3 B, running buffer 2% DMSO in HBS): bind Qa-1^b
Affinity of binding to Qa-1^b (in words) (Qa-1^b [2]): very high affinity

GMGGGGGLL
Binding of poly-Gly peptides to Qa-1^b (in words) (Qa-1^b [1]): very little binding

GMGGGGLGL
Binding of poly-Gly peptides to Qa-1^b (in words) (Qa-1^b [1]): very little binding

GMGGGGLLL
Blocked binding of sQa-1^b to immobilized QdmC5 peptide (Qa-1^b [1]; highest concentration tested (20 μM)): > 50%
Blocking activity at 200 nM (in words) (Qa-1^b [1]; titration, 200 nM): none
Blocking activity at 2 μM (in words) (Qa-1^b [1]; titration, 2 μM): relatively little blocking activity

MAPRTLLLL
Blocking of / binding to Qa-1^b at 20 μM (in words) (Qa-1^b [1]; Fig. 1 D, 0.5 μM sQa-1^b): failed to bind

MGAMAPRTL
Blocking of / binding to Qa-1^b at 20 μM (in words) (Qa-1^b [1]; Fig. 1 D, 0.5 μM sQa-1^b): failed to bind

VMSPTVLLL
Solubility in 2% DMSO in HBS ([3]; 2% DMSO in HBS (SPR running buffer)): remained soluble
Solubility in aqueous solvents ([3]; aqueous solvents): not soluble in aqueous solvents

soluble Qa-1^b/β2-microglobulin dimer (from UniProt P06339 21-357; P01887 21-119) (complex)
RU, binding in the absence of peptide [4]: 345 RU
RU, binding in the absence of peptide [5]: 230 RU
RU, binding in the absence of peptide [6]: 263 RU
RU, binding in the absence of peptide [7]: 276 RU

AMAPRTLLL [Qdm peptide (…)]
RU of sQa-1^b left on immobilised QdmC5 with 20 μM Qdm [8]: 25 RU
